This is an account of results in PubChem BioAssay.

SMILES strings stand for the structures. Activity calls are given as the source filed them.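 Rule for the calls, unless noted: active = inhibition of the reporter signal at or above 50%; inactive = inhibition below 50%.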

Test [1] can be described thus: inhibitors of TNFa-induced NFkB p65 translocation, primary screen, imaging, HUVEC, MLSMR starter and 10KST1 sets (AID 438;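 active = inhibition above 20% together with a positive visual image hit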;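 note: compound added about 3h40 before a 20 min TNFalpha stimulation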;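 for inhibition: signal is the nuclear over cytoplasmic p65 intensity ratio per well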). As to conditions: HUVEC TNFa-induced p65 nuclear translocation; cell count: measured here: nuclei count (cytotoxicity indicator), at 2.08 µM; inhibition: at 2 µM, stronger effect = higher value, 0% TNFa-plus-vehicle, 100% no-TNFa wells.
Test [2] in a line: inhibitors of mutant huntingtin aggregation, primary screen, imaging, exon1htt(103Q)mCFP cells, high-content imaging (AID 483;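 active = visual image review flags a hit and inhibition of aggregation exceeds 20%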;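 note: compound exposure lasted 3 days before fixation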;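 for nuclei count: percent of the per-plate median nuclei count of sample wells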). The settings on record: exon1htt(103Q)mCFP cell line, aggregate imaging, at 2 µM; inhibition of aggregation: stronger effect = higher value; nuclei count: measured here: cell count, toxicity.
Test [3] is described as follows: inhibitors of E-selectin induction by TNFa, primary screen, imaging, HUVEC, immunofluorescence, MLSMR starter and 10KST1 sets (AID 487;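 active = visually confirmed hit in the image check and inhibition above 20%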;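 for inhibition: signal is fraction of cell area covered by stained E-selectin grains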;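 for nuclei count: 100% = median nuclei count of all wells on the same plate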). As to conditions: HUVEC TNFalpha-induced E-selectin immunofluorescence imaging, at 2 µM; inhibition: stronger effect = higher value; nuclei count: measured here: cell number, toxicity.
For test [4], the target named is Voltage-gated potassium channel subunit beta-2 (Rattus norvegicus) (UniProt P62483). As to the kind of experiment: KvBeta enzyme negative modulators, primary screen, biochemical, NADPH fluorescence (AID 622;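 active = fluorescence slope higher than the sample average by over 3 SD, cut at about -0.22 in these data, passing the limit was not always enough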;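 note: slope of raw intensity against log time taken from 70 to 1610 s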). The settings on record: recombinant KvBeta, 4-cyanobenzaldehyde reduction, at 10 µM, stronger effect = higher value.
Test [5] shares this target. As to the kind of experiment: KvBeta positive modulators, primary screen, biochemical, NADPH fluorescence (AID 623;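 active = NADPH fluorescence slope more negative than the mean of all samples by about 3 SD, 99.7% confidence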;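 note: fluorescence intensity change per second fitted from 20 to 320 s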). As to conditions: Recombinant KvBeta, NADPH fluorescence decrease slope, 10 min; at 10 µM; stronger effect = lower value.
For test [6], the target named is Muscarinic acetylcholine receptor M4 (Homo sapiens) (UniProt P08173). Put plainly: compounds altering M4/GIRK thallium flux, either direction, primary screen, M4 allosteric agonist project, cell-based, HEK293 M4/GIRK, BTC-AM (AID 625;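 active = fluorescence slope after compound addition differing from the mean of all tested samples at 99.7% confidence, mostly higher but some lower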;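 note: thallium influx through GIRK channels coupled to M4 in HEK293 cells with BTC-AM dye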). The settings on record: at 10 µM, actives lie on both sides. In short, it runs like this:
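Assay system: HEK293 cells with M4 receptor and GIRK channels / Controls: carbachol and DMSO controls / Schedule: 1 h dye loading, 2 min kinetic read / Technique: kinetic fluorescence with BTC-AM dye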

A short description of test [7]: inhibitors of Sendai virus-induced IRF3 signaling, primary screen, TLR/RLR signaling modifier project, cell-based, Sendai virus stimulus, luciferase, 10K MLSCN set (AID 602276;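 active = inhibition at or above 50% at 10 µM; inactive = inhibition below 50%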;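 note: firefly luciferase from ISG56 promoter only with Renilla not read in this screen; 0% = Sendai virus plus DMSO and 100% = medium plus DMSO without virus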). As to conditions: HEK293 RL24 IRF3 luciferase reporter, at 10 µM, stronger effect = higher value. (In general: A reporter such as luciferase makes a cellular process visible.)
Test [8] in a line: inhibitors of poly I:C-induced TLR3 signaling, primary screen, cell-based, poly I:C stimulus, luciferase, 10K MLSCN set (AID 602277). As to conditions: HEK293-TLR3 RL24 IRF3 luciferase reporter, at 10 µM, stronger effect = higher value.

Chain of Voltage-gated potassium channel subunit beta-2 (Rattus norvegicus) (P62483 whole entry, looked up): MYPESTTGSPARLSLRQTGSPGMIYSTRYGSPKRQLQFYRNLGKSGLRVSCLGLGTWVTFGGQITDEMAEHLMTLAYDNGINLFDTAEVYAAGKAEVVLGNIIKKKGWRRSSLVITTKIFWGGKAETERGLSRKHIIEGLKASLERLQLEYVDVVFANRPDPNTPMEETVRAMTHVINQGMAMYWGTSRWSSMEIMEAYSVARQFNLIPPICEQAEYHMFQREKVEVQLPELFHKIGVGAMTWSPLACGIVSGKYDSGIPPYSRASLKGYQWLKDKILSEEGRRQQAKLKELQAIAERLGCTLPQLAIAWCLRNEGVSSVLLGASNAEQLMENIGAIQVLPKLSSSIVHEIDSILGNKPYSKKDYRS
Chain of Muscarinic acetylcholine receptor M4 (Homo sapiens) (P08173 whole entry, looked up): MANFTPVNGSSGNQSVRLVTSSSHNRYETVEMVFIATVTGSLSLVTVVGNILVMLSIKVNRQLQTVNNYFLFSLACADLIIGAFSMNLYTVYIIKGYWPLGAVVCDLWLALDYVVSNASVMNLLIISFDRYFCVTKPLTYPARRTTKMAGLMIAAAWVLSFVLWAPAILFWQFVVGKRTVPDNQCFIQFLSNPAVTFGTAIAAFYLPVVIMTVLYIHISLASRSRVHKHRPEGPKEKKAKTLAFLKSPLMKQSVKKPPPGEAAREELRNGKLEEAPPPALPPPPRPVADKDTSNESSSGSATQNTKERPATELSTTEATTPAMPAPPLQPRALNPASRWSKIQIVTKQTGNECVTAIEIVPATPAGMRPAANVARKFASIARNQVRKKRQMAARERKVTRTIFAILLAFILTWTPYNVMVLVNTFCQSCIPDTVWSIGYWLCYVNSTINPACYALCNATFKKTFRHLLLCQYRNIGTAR

For orientation: inhibition means the relative decrease from the control value, in per cent. For the compound `CCOc1ccccc1NC(=O)CSc1c(C)n[nH]c1C`, the cell count in test [1] stood at 333. The inhibition in test [1] is -2% (inactive); in test [3], -17.1% (inactive); in test [7] it was 1.91% (inactive); in test [8], 15.3% (inactive). Also, the inhibition of aggregation in test [2] is -21.4% (inactive). Also, the nuclei count in test [2] worked out at 120%; in test [3], 113%. Besides, the fluorescence slope is -0.548 (inactive) in test [4] and 0.00526 (inactive) in test [6]. Moreover, in test [5], the NADPH fluorescence slope was -1.7e-05 (inactive).
Take `Cc1cc(C)n2nc3nc(N4CCCCC4)nc(-c4ccco4)c3c2n1`: the cell count in test [1] amounted to 315. For the same compound, the inhibition in test [1] was -2.2% (inactive); in test [3] it was -260% (inactive); in test [7], 12.6% (inactive); in test [8] it was 2.12% (inactive). The inhibition of aggregation in test [2] was -24.4% (inactive). The nuclei count in test [2] came to 105%; in test [3], 86.7%. The figures for the fluorescence slope in test [4] and in test [6] were -0.433 (inactive) and 0.00465 (inactive), respectively. Further, the NADPH fluorescence slope in test [5] is 1e-05 (inactive).
Turning to `CN1CCCC(OC(=O)COc2ccc(Br)cc2)C1` (centres undefined), in test [1], the cell count came out at 430. Further, the inhibition in test [1] is -3.5% (inactive); in test [3], -63.5% (inactive); in test [7], -9.52% (inactive); in test [8], -1.12% (inactive). In test [2], the inhibition of aggregation was 2.1% (inactive). Further, the results for the nuclei count in test [2] and in test [3] were 97% and 87.2%, respectively. Moreover, the fluorescence slope was -0.489 (inactive) in test [4] and 0.0054 (inactive) in test [6]. In addition, the NADPH fluorescence slope in test [5] is 0.000124 (inactive).
In the case of `c1ccc(-c2cc3c(nn2)CCc2nonc2-3)cc1`, in test [1], the cell count came out at 339. The inhibition in test [1] is 2.4% (inactive); in test [3] it was -9.2% (inactive); in test [7], -15.2% (inactive); in test [8] it was -31.9% (inactive). For the same compound, the inhibition of aggregation in test [2] is 19.1% (inactive). Besides, the nuclei count in test [2] was 100%; in test [3], 111%. Besides, the fluorescence slope in test [4] was -0.543 (inactive); in test [6], 0.00417 (inactive). The NADPH fluorescence slope in test [5] was -0.00017 (inactive).
As for `C/C(Cl)=C\Cn1c(NCCc2ccccc2)nc2c1c(=O)n(C)c(=O)n2C`, the cell count in test [1] worked out at 636. Moreover, the inhibition in test [1] was -7.8% (inactive); in test [3], 6.4% (inactive); in test [7], 12.1% (inactive); in test [8] it was 2.85% (inactive). The inhibition of aggregation in test [2] is 29.8% (inactive). Besides, the nuclei count in test [2] was found to be 84.6%; in test [3] it was 96.4%. Further, the fluorescence slope is -0.286 (inactive) in test [4] and 0.00523 (inactive) in test [6]. The NADPH fluorescence slope in test [5] was -2.8e-05 (inactive).
Turning to `CSc1n[nH]c(NCc2ccccc2)n1`, the cell count in test [1] came out at 278. For the same compound, the inhibition in test [1] was 0.2% (inactive); in test [3], -70.1% (inactive); in test [7] it was 6.09% (inactive); in test [8] it was -2.54% (inactive). For the same compound, in test [2], the inhibition of aggregation is 10.1% (inactive). Moreover, the results for the nuclei count in test [2] and in test [3] were 70.6% and 119%, respectively. Besides, the results for the fluorescence slope in test [4] and in test [6] were -0.482 (inactive) and 0.00548 (inactive), respectively. Besides, the NADPH fluorescence slope in test [5] was -1.9e-05 (inactive).
Consider `CC1(C)CC(=O)C2=C(C1)N(Cc1ccco1)C(=O)C2(NC(=O)C1CCCCC1)C(F)(F)F` (centres undefined), for which the cell count in test [1] stood at 670. For the same compound, the inhibition in test [1] is -2.6% (inactive); in test [3], -51% (inactive); in test [7], 16.7% (inactive); in test [8], 21.1% (inactive). In test [2], the inhibition of aggregation was 9.8% (inactive). For the same compound, the results for the nuclei count in test [2] and in test [3] were 111% and 116%, respectively. The fluorescence slope in test [4] was -0.453 (inactive); in test [6], 0.00581 (inactive). For the same compound, the NADPH fluorescence slope in test [5] is -6.1e-05 (inactive).
In the case of `O=C(c1ccco1)N1CCN(C(=O)C2CCN(S(=O)(=O)c3cccc4nsnc34)CC2)CC1`, in test [1], the cell count came out at 549. For the same compound, the inhibition is 9.4% (inactive) in test [1], 8.2% (inactive) in test [3], 8.36% (inactive) in test [7] and 18.1% (inactive) in test [8]. In addition, the inhibition of aggregation in test [2] is 5.1% (inactive). Further, the nuclei count in test [2] came to 104%; in test [3], 96.4%. In addition, the fluorescence slope was -0.468 (inactive) in test [4] and 0.00637 (inactive) in test [6]. Besides, the NADPH fluorescence slope in test [5] was 0.000197 (inactive).
Take `CCOC(=O)c1[nH]cc(-c2ccccc2)c1N1CCOCC1`: the cell count in test [1] stood at 398. Moreover, the inhibition in test [1] was -3.5% (inactive); in test [3], -131% (inactive); in test [7], 4.95% (inactive); in test [8] it was 15.7% (inactive). Moreover, the inhibition of aggregation in test [2] was 0.7% (inactive). Besides, the nuclei count in test [2] came out at 110%; in test [3], 100%. For the same compound, the fluorescence slope in test [4] was -0.541 (inactive); in test [6], 0.00498 (inactive). Besides, in test [5], the NADPH fluorescence slope was -4.5e-05 (inactive).
Regarding `CCOC(=O)N1CCC(NC(=O)C2CCCN2C(=O)OCc2ccccc2)CC1` (centres undefined), the cell count in test [1] worked out at 861. Moreover, the inhibition in test [1] was -0.5% (inactive); in test [3] it was -19.6% (inactive); in test [7] it was -11.6% (inactive); in test [8], -1.88% (inactive). Besides, the inhibition of aggregation in test [2] is -11.6% (inactive). For the same compound, the nuclei count in test [2] was 120%; in test [3] it was 110%. Besides, the fluorescence slope in test [4] is -0.561 (inactive); in test [6], 0.00566 (inactive). For the same compound, the NADPH fluorescence slope in test [5] is -1.3e-05 (inactive).
Take `N#C[C@@H]1[C@@H]2C(=O)N(c3ccc4c(c3)OCCO4)C(=O)[C@@H]2C2c3ccccc3C=CN21` (some centres undefined): the cell count in test [1] amounted to 351. Besides, the inhibition was 0.5% (inactive) in test [1], -62.1% (inactive) in test [3], -1.7% (inactive) in test [7] and -13.1% (inactive) in test [8]. Moreover, the inhibition of aggregation in test [2] is 6.7% (inactive). Further, the nuclei count in test [2] came out at 107%; in test [3], 106%. The fluorescence slope in test [4] was -0.6 (inactive); in test [6], 0.00563 (inactive). Moreover, the NADPH fluorescence slope in test [5] was -2.2e-05 (inactive).
Consider `CN(CC(=O)N1CCN(C2CCCCC2)CC1)S(=O)(=O)c1cccc2nsnc12`, for which, in test [1], the cell count stood at 367. Besides, the inhibition is 0.8% (inactive) in test [1], 36% (inactive) in test [3], 13% (inactive) in test [7] and 28.3% (inactive) in test [8]. Further, the inhibition of aggregation in test [2] was -4.6% (inactive). In addition, the values for the nuclei count in test [2] and in test [3] were 102% and 94.6%, respectively. Further, the fluorescence slope is -0.379 (inactive) in test [4] and 0.00544 (inactive) in test [6]. Besides, the NADPH fluorescence slope in test [5] is 8e-05 (inactive).
Consider `CCOc1ccc(CCNC(=O)CCc2nc(-c3ccc(OC)cc3)no2)cc1OCC`, for which the cell count in test [1] stood at 322. Besides, the inhibition in test [1] is -3.5% (inactive); in test [3], -64.9% (inactive); in test [7] it was 12.2% (inactive); in test [8], 12.3% (inactive). The inhibition of aggregation in test [2] was 1.2% (inactive). In addition, the nuclei count came to 87.7% in test [2] and 146% in test [3]. For the same compound, the values for the fluorescence slope in test [4] and in test [6] were -0.529 (inactive) and 0.00633 (inactive), respectively. The NADPH fluorescence slope in test [5] is 3.2e-05 (inactive).
Consider `COc1ccc(N2C(=O)C3CCCN3C2c2ccc(F)cc2)cc1Cl` (centres undefined), for which, in test [1], the cell count worked out at 412. Besides, the inhibition in test [1] was -2.7% (inactive); in test [3], 18.5% (inactive); in test [7] it was 7.49% (inactive); in test [8], 14.6% (inactive). Also, in test [2], the inhibition of aggregation was -12.9% (inactive). Besides, the nuclei count stood at 101% in test [2] and 89.1% in test [3]. Also, the fluorescence slope is -0.538 (inactive) in test [4] and 0.00539 (inactive) in test [6]. Moreover, the NADPH fluorescence slope in test [5] is -1.5e-05 (inactive).
